Where a SMILES comes first, the peptide text is derived from it. Where no end group is shown, it is not given here. [ ]: non-standard residue; d: D form.
Columns and labels:
[1] = molecular target: T1, ERG protein (Homo sapiens, UniProt P11308); experiment: Biolayer interferometry
T1 sequence (P11308 1-479): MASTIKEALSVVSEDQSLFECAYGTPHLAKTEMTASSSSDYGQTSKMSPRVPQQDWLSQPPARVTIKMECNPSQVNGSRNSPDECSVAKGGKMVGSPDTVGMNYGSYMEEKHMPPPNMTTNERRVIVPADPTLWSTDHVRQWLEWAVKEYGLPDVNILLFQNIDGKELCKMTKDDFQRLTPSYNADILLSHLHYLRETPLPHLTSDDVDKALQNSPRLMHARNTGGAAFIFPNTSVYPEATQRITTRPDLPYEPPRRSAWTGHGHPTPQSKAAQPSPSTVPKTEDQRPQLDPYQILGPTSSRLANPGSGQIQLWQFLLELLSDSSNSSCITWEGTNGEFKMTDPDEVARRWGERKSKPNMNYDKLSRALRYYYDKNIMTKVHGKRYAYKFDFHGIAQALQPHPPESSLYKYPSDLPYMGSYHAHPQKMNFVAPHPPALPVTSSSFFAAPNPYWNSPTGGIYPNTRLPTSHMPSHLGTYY

[2] = molecular target: T2, ERG:AR interaction (Homo sapiens, UniProt P11308); experiment: In vitro peptide competitive pull-down, ERG:AR; assay type: biochemical; conditions: cell-free, Halo-ERG and GST-AR, increasing peptide concentrations, immunoblot
T2 sequence (P11308 1-479): T1 sequence (P11308 1-479)

[3] = tested on: ERG recruitment to chromatin; experiment: ChIP and ChIP-seq in VCaP cells; assay type: cell-based
Procedure, shortened: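 VCaP cells were exposed to 50 μM test compound or mutant control peptide for 12 h. Cells were cross-linked in 1% formaldehyde for 10 min, quenched with glycine, and sonicated to ~200 bp fragments. Chromatin from 5×10^6 cells was incubated with antibody overnight at 4°C, and crosslinks were reversed at 67°C for 4–5 h. ChIP-seq ERG signal was normalized and taken at summits of 4th-quartile peaks (mutant-control sample), ±400 bp.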

[4] = tested on: VCaP cells; set-up: species or system chicken; conditions: in vivo, 25 mg/kg
[5] = molecular target: T3, ERG protein in PC3-ERG cells (Homo sapiens, UniProt P11308); experiment: Immunoblot of ERG protein in PC3-ERG cells; assay type: cell-based; conditions: even at 5 μM concentration
T3 sequence (P11308 1-479): T1 sequence (P11308 1-479)

[6] = molecular target: T4, ERG protein in VCaP cells (Homo sapiens, UniProt P11308); assay type: cell-based
T4 sequence (P11308 33-479 limits assumed): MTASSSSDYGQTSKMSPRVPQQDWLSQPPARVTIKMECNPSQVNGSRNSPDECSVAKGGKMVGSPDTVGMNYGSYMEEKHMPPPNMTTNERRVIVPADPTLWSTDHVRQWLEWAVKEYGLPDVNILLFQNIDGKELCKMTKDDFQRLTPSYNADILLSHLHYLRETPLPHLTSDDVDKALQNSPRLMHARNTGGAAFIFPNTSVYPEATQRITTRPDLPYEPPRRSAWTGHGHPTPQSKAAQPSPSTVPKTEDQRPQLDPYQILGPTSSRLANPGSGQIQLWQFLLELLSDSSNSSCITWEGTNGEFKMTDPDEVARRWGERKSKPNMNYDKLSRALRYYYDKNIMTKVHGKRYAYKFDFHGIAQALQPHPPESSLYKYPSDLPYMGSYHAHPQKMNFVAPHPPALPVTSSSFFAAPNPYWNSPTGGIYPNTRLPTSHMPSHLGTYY

[7] = molecular target: T5, ERG protein in HUVEC cells (Homo sapiens, UniProt P11308); experiment: Cellular thermal shift assay; assay type: cell-based
T5 sequence (P11308 1-479): T1 sequence (P11308 1-479)

[8] = molecular target: T6, ERG protein in RWPE1-ERG cells (Homo sapiens, UniProt P11308); experiment: Immunoblot of ERG protein in RWPE1-ERG cells; assay type: cell-based; conditions: even at 5 μM concentration
T6 sequence (P11308 33-479 limits assumed): T4 sequence (P11308 33-479 limits assumed)

[9] = molecular target: T4, ERG protein in VCaP cells; experiment: Cellular thermal shift assay; assay type: cell-based; conditions: 50°C, 3 hours treatment
[10] = tested on: VCaP xenografts; experiment: VCaP xenograft mouse model; assay type: in vivo, mice; conditions: 25 mg/kg, IP-Western blot, compared to mutant peptide
Procedure, shortened: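 Mice carried VCaP xenografts staged for three weeks, with 10 per group. Test compound or mutant control peptide was given IP at 25 mg/kg daily. Tumors were collected 24 h after the final dose and lysed in MOPS pH 7.0 buffer with phosphatase and protease inhibitors. For IP-Western, 0.5–1.0 mg lysate was precleared, incubated with 2 μg anti-ERG at 4°C for 4 h, then with protein A/G beads overnight, and immunoblotted.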

[11] = molecular target: T7, ERG:DNA-PKcs interaction (Homo sapiens, UniProt P11308); experiment: Co-immunoprecipitation from VCaP xenograft tumors after single dose; assay type: in vivo, mice; conditions: single 25 mg/kg dose IP, three and six hours post injection, co-IP immunoblot
T7 sequence (P11308 33-479 limits assumed): T4 sequence (P11308 33-479 limits assumed)

[12] = molecular target: ERG_Y373A (Homo sapiens, UniProt P11308, Y373A); experiment: biochemical
[13] = molecular target: ERG:EBS DNA interaction (Homo sapiens, UniProt P11308)

Molecule | Kd [1] [nM] | disruption of direct ERG:AR interaction [2] | average ERG ChIP-seq signal for 4th quartile peaks ([3]; 50 μM, 12 hours, compared to mutant peptide) | ERG and DNA-PKcs enrichment at ERG-regulated genomic loci (ChIP) ([3]; 12 hours treatment) | ERG-mediated invasion in CAM [4] | effect on ERG protein in PC3-ERG cells [5] | ERG protein half-life in the presence of cycloheximide [6] | thermal shift of soluble ERG protein in HUVEC cells (CETSA) [7] | effect on ERG protein in RWPE1-ERG cells [8] | solubility of ERG protein, isothermal dose-response [9] | ERG protein in VCaP xenograft tumors after 18 days treatment [10] | ERG:DNA-PKcs interaction in xenograft tumors [11] | Kd [12] [nM] | disruption of ERG:EBS DNA interaction [13]
LSFGSLP [EIP2] | 1800 | disrupted |  |  |  |  |  |  |  |  |  |  |  | 
CC(C)C[C@@H](NC(=O)[C@H]1CCCN1C(=O)[C@H]1CCCN1C(=O)[C@@H](Cc1ccc(O)cc1)NC(=O)[C@@H](CC(C)C)NC(=O)[C@@H](Cc1ccccc1)NC(=O)[C@H](N)[C@H](C)O)C(=O)O [RI-EIP1] (H-[dT][dF][dL][dY][dP][dP][dL]-OH) | 940 |  | markedly reduced | inhibited | blocked | destabilized | significantly shortened | no clear thermal shift | destabilized | increased in a dose-dependent fashion | degradation of ERG protein | blocked |  | 
LPPYLFT [EIP1] | 600 | disrupted |  |  |  |  |  |  |  |  |  |  | > 100000 | effectively disrupted
CC(C)C[C@@H](NC(=O)[C@@H](CO)NC(=O)[C@@H](Cc1ccccc1)NC(=O)CNC(=O)[C@@H](CO)NC(=O)[C@@H](CC(C)C)NC(=O)[C@H]1CCCN1)C(=O)O [RI-EIP2] (H-[dP][dL][dS]G[dF][dS][dL]-OH) | 1280 |  |  |  |  | destabilized |  |  | destabilized |  |  |  |  | 

Source: PMC5443258 (Cancer cell, 2017)
